Tests used:
[1] = system: Rattus norvegicus; assay: Antiinflammatory activity against carrageenan induced albino Sprague-Dawley rat paw edema model assessed as paw diameter at 10 mg/kg, po pretreated for 1 hr followed by carrageenan challenge and measured at 4 hrs post-carrageenan injection (reference value: 4.88 +/- 0.1 mm); format: functional
[2] = Ulcerogenicity in albino rat assessed as gastric lesions at 10 mg/kg, po administered as single dose after 18 hrs of starvation challenge and measured after 4 hrs; format: toxicity, organism-based; conditions: in vivo
Summary of the method: (§1)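 Adult male albino rats fasted 18 h, then dosed orally at 10 mg/kg (saline control, reference drugs); six rats per group. Killed 4 h after treatment. Stomachs removed and examined macroscopically for hyperemia, single or multiple lesions, erosion, ulcer or perforation. Number of ulcers and occurrence of hyperemia recorded.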

[3] = system: Rattus norvegicus; assay: Antiinflammatory activity against carrageenan-induced albino Sprague-Dawley rat paw edema model assessed as paw diameter at 10 mg/kg, po pretreated for 1 hr followed by carrageenan challenge and measured at 1 hr post-carrageenan injection (reference value: 4.51 +/- 0.09 mm); format: functional
[4] = molecular target: Prostaglandin G/H synthase 1 (Homo sapiens, UniProt P23219); assay: Inhibition of human COX1 assessed as reduction in PGF2alpha production using arachidonic acid as substrate preincubated with enzyme for 10 mins followed by substrate addition by ELISA; format: single protein
[5] = system: Rattus norvegicus; assay: Antiinflammatory activity against carrageenan induced albino Sprague-Dawley rat paw edema model assessed as paw edema at 10 mg/kg, po pretreated for 1 hr followed by carrageenan challenge and measured at 3 hrs post-carrageenan injection (reference value: 38.4%); format: functional
[6] = system: Rattus norvegicus; assay: Antiinflammatory activity against carrageenan induced albino Sprague-Dawley rat paw edema model assessed as paw diameter at 10 mg/kg, po pretreated for 1 hr followed by carrageenan challenge and measured at 3 hrs post-carrageenan injection (reference value: 4.79 +/- 0.1 mm); format: functional
[7] = system: Rattus norvegicus; assay: Antiinflammatory activity against carrageenan induced albino Sprague-Dawley rat paw edema model assessed as paw edema at 10 mg/kg, po pretreated for 1 hr followed by carrageenan challenge and measured at 4 hrs post-carrageenan injection (reference value: 41%); format: functional
[8] = system: Rattus norvegicus; assay: Antiinflammatory activity against carrageenan-induced albino Sprague-Dawley rat paw edema model assessed as paw diameter at 10 mg/kg, po pretreated for 1 hr followed by carrageenan challenge and measured immediately after carrageenan injection (reference value: 3.46 +/- 0.08 mm); format: functional
[9] = system: Rattus norvegicus; assay: Antiinflammatory activity against carrageenan induced albino Sprague-Dawley rat paw edema model assessed as paw diameter at 10 mg/kg, po pretreated for 1 hr followed by carrageenan challenge and measured at 2 hrs post-carrageenan injection (reference value: 4.72 +/- 0.08 mm); format: functional
[10] = system: Rattus norvegicus; assay: Antiinflammatory activity against carrageenan-induced albino Sprague-Dawley rat paw edema model assessed as paw edema at 10 mg/kg, po pretreated for 1 hr followed by carrageenan challenge and measured at 2 hrs post-carrageenan injection (reference value: 36.4%); format: functional
[11] = system: Rattus norvegicus; assay: Antiinflammatory activity against carrageenan induced albino Sprague-Dawley rat paw edema model assessed as paw edema at 10 mg/kg, po pretreated for 1 hr followed by carrageenan challenge and measured at 1 hr post-carrageenan injection (reference value: 30.3%); format: functional
[12] = Ulcerogenicity in albino rat assessed as severity of gastric lesions at 10 mg/kg, po administered as single dose after 18 hrs of starvation challenge and measured after 4 hrs; format: toxicity, organism-based; conditions: in vivo; summary of the method: as §1
[13] = Ulcerogenicity in albino rat assessed as mild hyperemia without ulceration at 10 mg/kg, po administered as single dose after 18 hrs of starvation challenge and measured after 4 hrs; format: toxicity, organism-based; conditions: in vivo; summary of the method: as §1

Chain of Prostaglandin G/H synthase 1 (P23219 whole entry): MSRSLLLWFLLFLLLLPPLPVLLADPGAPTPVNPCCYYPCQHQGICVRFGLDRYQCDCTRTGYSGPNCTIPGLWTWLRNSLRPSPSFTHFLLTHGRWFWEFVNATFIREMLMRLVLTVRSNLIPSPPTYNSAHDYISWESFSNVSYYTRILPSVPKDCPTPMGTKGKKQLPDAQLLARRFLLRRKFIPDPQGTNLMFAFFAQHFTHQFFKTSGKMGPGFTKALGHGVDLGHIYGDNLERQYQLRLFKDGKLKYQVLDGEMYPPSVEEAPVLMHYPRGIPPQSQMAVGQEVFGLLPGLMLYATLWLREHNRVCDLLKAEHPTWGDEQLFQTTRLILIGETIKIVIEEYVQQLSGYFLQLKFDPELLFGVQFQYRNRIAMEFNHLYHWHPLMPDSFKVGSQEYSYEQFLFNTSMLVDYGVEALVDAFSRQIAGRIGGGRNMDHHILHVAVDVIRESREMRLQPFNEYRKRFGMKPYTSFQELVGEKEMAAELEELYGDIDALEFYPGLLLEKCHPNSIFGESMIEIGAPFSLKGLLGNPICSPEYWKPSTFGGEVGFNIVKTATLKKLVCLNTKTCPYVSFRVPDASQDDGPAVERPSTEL

SMILES | IC50 [4] | Activity [1] | UI [2] | Activity [3] | Activity [5] | Activity [6] | Activity [7] | Activity [8] | Activity [9] | Activity [10] | Activity [11] | UI [12] | Activity [13]
O=C1CCC(/C=C/c2cccnc2)=NN1 | 750 nM | 3.78 mm | 0 | 3.92 mm | 7.9% | 3.81 mm | 7% | 3.53 mm | 3.86 mm | 9.3% | 11% | 0 | –
Cc1ccc(-c2cc(C(F)(F)F)nn2-c2ccc(S(N)(=O)=O)cc2)cc1 [CELECOXIB] | – | 3.78 mm | 2.7 | 3.93 mm | 10% | 3.83 mm | 8.6% | 3.48 mm | 3.88 mm | 11.4% | 12.9% | 6.2 | –
Cc1cccc(/C=C/C2=NNC(=O)CC2)c1 | 450 nM | 3.8 mm | 0.2 | 3.99 mm | 10.2% | 3.84 mm | 8.2% | 3.51 mm | 3.92 mm | 11.6% | 13.6% | 0.4 | Toxic
Cc1cccc(/C=C/c2ccc(=O)n(-c3ccc(F)cc3)n2)c1 | 240 nM | – | – | – | – | – | – | – | – | – | – | – | –
COc1ccc2c(c1)c(CC(=O)O)c(C)n2C(=O)c1ccc(Cl)cc1 [INDOMETHACIN] | – | 3.73 mm | 8.3 | 3.92 mm | 9.4% | 3.81 mm | 8% | 3.49 mm | 3.85 mm | 10.3% | 12.3% | 12.4 | –
Cc1cccc(/C=C/c2ccc(=O)[nH]n2)c1 | 370 nM | 3.82 mm | 0 | 3.96 mm | 8.1% | 3.84 mm | 7.6% | 3.55 mm | 3.86 mm | 8.7% | 11.5% | 0 | –

Further lines, with some results ahead:

IC50 [4] | SMILES | Activity [1] | UI [2] | Activity [3] | Activity [5] | Activity [6] | Activity [7] | Activity [8] | Activity [9] | Activity [10] | Activity [11] | UI [12] | Activity [13]
390 nM | COc1ccccc1/C=C/C1=NN(c2ccccc2)C(=O)CC1 | – | – | – | – | – | – | – | – | – | – | – | –
210 nM | Cc1cccc(/C=C/C2=NN(c3ccc(F)cc3)C(=O)CC2)c1 | – | – | – | – | – | – | – | – | – | – | – | –
540 nM | COc1ccccc1/C=C/C1=NN(c2ccc(F)cc2)C(=O)CC1 | – | – | – | – | – | – | – | – | – | – | – | –
460 nM | COc1ccccc1/C=C/c1ccc(=O)n(-c2ccccc2)n1 | – | – | – | – | – | – | – | – | – | – | – | –
530 nM | COc1ccccc1/C=C/c1ccc(=O)[nH]n1 | – | – | – | – | – | – | – | – | – | – | – | –
270 nM | COc1ccccc1/C=C/C1=NNC(=O)CC1 | – | – | – | – | – | – | – | – | – | – | – | –
700 nM | COc1ccccc1/C=C/c1ccc(=O)n(-c2ccc(F)cc2)n1 | 3.85 mm | 0 | 3.97 mm | 8% | 3.88 mm | 7.2% | 3.59 mm | 3.93 mm | 9.4% | 10.5% | 0 | –
